Source: ChEMBL document CHEMBL1133754, “Synthesis and antiviral evaluation of halogenated beta-D- and -L-erythrofuranosylbenzimidazoles” (J Med Chem, 2000)
pIC50: −log10 of the molar value.

Tests used:
[1] = Compound was tested for antiviral activity against Towne strain of HCMV in a yield reduction assay using HFF cells; format: functional; details: Homo sapiens
How it was run: (§1)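 HCMV Towne yield reduction in HFF cells, MOI 0.5; progeny titred by end-point dilution and plaque enumeration; IC50 from linear regression of percent inhibition against log drug concentration.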

[2] = tested on: HFF; assay: Compound was tested for antiviral activity against Towne strain of HCMV in a plaque reduction assay using HFF cells; format: functional, cell-based; details: Homo sapiens
[3] = (§2) Compound was tested for inhibition of KB cell growth in quadruplicate assay; format: functional, cell-based; details: Homo sapiens
How it was run: (§3)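 KB cell proliferation over two control population doublings; crystal violet staining with spectrophotometric quantification of eluted dye; quadruplicate assays; IC50 by linear regression of percent inhibition vs log concentration.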

[4] = Compound was tested for inhibition of MOLT 4 cells.; format: functional, cell-based, Homo sapiens
How it was run: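 Cytotoxicity in MOLT 4 cells (human T-cell lymphocytic leukemia line). IC50 from linear regression of percent inhibition against log drug concentration; >100 µM means IC50 was not reached at the highest concentration tested.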

[5] = tested on: Human betaherpesvirus 5; assay: Compound was tested for antiviral activity against HCMV in DNA hybridization assay; format: functional, organism-based
How it was run: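 HCMV replication measured by DNA hybridization; IC50 from linear regression of percent inhibition against log drug concentration.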

[6] = tested on: Human betaherpesvirus 5; assay: Compound was tested for antiviral activity against HCMV in viral cytopathic effect (CPE) assay; format: functional, organism-based
How it was run: (§4)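 HCMV viral cytopathic effect scored microscopically as visible virus effects on cells; IC50 derived by linear regression of percent inhibition vs log drug concentration.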

[7] = tested on: HFF; assay: Compound was tested for visual cytotoxicity on HFF cells unaffected by HCMV at the time of plaque enumeration; format: functional, cell-based; details: Homo sapiens
How it was run: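 Stationary HFF cells not affected by virus in plaque assay plates inspected microscopically for cytotoxicity at time of plaque enumeration; IC50 by regression of percent inhibition vs log concentration.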

[8] = tested on: HFF; assay: (§5) Compound was tested for antiviral activity against C-4 Towne strain of HCMV in yield reduction assay using HFF cells; format: functional; details: Homo sapiens
[9] = tested on: HFF; assay: Compound was tested for antiviral activity against AD169 strain of HCMV in a plaque reduction assay using HFF cells; format: functional, cell-based; details: Homo sapiens
[10] = tested on: Human betaherpesvirus 5; assay: Compound was tested for antiviral activity against HCMV in viral cytopathic effect(CPE) assay; format: functional, organism-based; how it was run: as §4
[11] = tested on: HFF; assay: (§6) Compound was tested for antiviral activity against wild-type Towne strain of HCMV in yield reduction assay using HFF cells; format: functional; details: Homo sapiens; how it was run: as §1
[12] = tested on: Human alphaherpesvirus 1; assay: Compound was tested for antiviral activity against HSV-1 assayed by ELISA in quadruplicate wells; format: functional, organism-based
How it was run: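 HSV-1 replication measured by ELISA in quadruplicate wells; IC50 from linear regression of percent inhibition against log drug concentration.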

[13] = tested on: KB; assay: as §2; format: functional, cell-based; details: Homo sapiens; how it was run: as §3
[14] = tested on: HFF; assay: as §6; format: functional, cell-based; details: Homo sapiens; how it was run: as §1
[15] = tested on: HFF; assay: (§7) Compound was tested for antiviral activity against wild-type AD169 strain of HCMV in yield reduction assay using HFF cells; format: functional; details: Homo sapiens
[16] = tested on: HFF; assay: (§8) Compound was tested for antiviral activity against 2916 AD169 strain of HCMV in yield reduction assay using HFF cells; format: functional; details: Homo sapiens
[17] = tested on: HFF; assay: as §5; format: functional, cell-based; details: Homo sapiens
[18] = tested on: HFF; assay: as §8; format: functional, cell-based; details: Homo sapiens
[19] = tested on: HFF; assay: Compound was tested for antiviral activity against AD169 strain of HCMV in a plaque assay using HFF cells; format: functional, cell-based; details: Homo sapiens
[20] = tested on: HFF; assay: as §7; format: functional, cell-based; details: Homo sapiens
[21] = tested on: HFF; assay: Compound was tested for antiviral activity against 2916 type AD169 virus of HCMV in plaque reduction assay using HFF cells; format: functional, cell-based; details: Homo sapiens
[22] = tested on: HFF; assay: Compound was tested for antiviral activity against wild-type Towne virus of HCMV in plaque reduction assay using HFF cells; format: functional, cell-based; details: Homo sapiens
[23] = tested on: HFF; assay: Compound was tested for antiviral activity against C-4 Towne virus of HCMV in plaque reduction assay using HFF cells; format: functional, cell-based; details: Homo sapiens
[24] = tested on: HFF; assay: Compound was tested for antiviral activity against wild-type AD169 virus of HCMV in plaque reduction assay using HFF cells; format: functional, cell-based; details: Homo sapiens
[25] = tested on: HFF; assay: Compound was tested for antiviral activity against wild-type Towne virus of HCMV in yield reduction assay using HFF cells; format: functional, cell-based; details: Homo sapiens; how it was run: as §1
[26] = tested on: HFF; assay: Compound was tested for antiviral activity against C-4 Towne virus of HCMV in yield reduction assay using HFF cells; format: functional, cell-based; details: Homo sapiens
[27] = tested on: HFF; assay: Compound was tested for antiviral activity against 2916 strain of HCMV in plaque reduction assay using HFF cells; format: functional, cell-based; details: Homo sapiens

Structure (SMILES)	IC90 [1] [µM]	pIC50 [2]	pIC50 [3]	pIC50 [4]	pIC50 [5]	pIC50 [6]	pIC50 [7]	pIC50 [12]	pIC50 [13]	other results
OC[C@H]1O[C@@H](n2c(Cl)nc3cc(Cl)c(Cl)cc32)[C@H](O)[C@@H]1O	1.3	5.55	3.68	–	–	–	–	–	–	–
CC(C)Nc1nc2cc(Cl)c(Cl)cc2n1C1OC[C@H](O)[C@@H]1O (stereo partly drawn)	–	–	–	4.82	6.10	5.64	–	–	–	–
CC(C)Nc1nc2cc(Cl)c(Cl)cc2n1C1OC[C@@H](O)[C@H]1O (stereo partly drawn)	5	5.10	–	4.08	6.38	–	< 4.00	< 4.00	< 4.00	IC90 [8]: 8.5 µM; pIC50 [9]: 5.74; pIC50 [10]: 6.10; IC90 [11]: 6.9 µM
O[C@@H]1COC(n2c(NC3CC3)nc3cc(Cl)c(Cl)cc32)[C@@H]1O (stereo partly drawn)	6.8	4.72	< 4.00	3.88	6.59	6.22	< 4.00	< 4.00	–	IC90 [8]: 5 µM; IC90 [11]: 10 µM
CC(=O)OC1[C@@H](OC(C)=O)CO[C@H]1n1c(Br)nc2cc(Cl)c(Cl)cc21 (stereo partly drawn)	0.05	6.66	4.22	–	6.68	7.30	4.23	< 4.00	–	pIC50 [9]: 7.30
Nc1nc2c(ncn2COC(CO)CO)c(=O)[nH]1 [GANCICLOVIR]	1.6	–	–	–	6.06	–	< 4.00	–	< 4.00	pIC50 [14]: 5.35; IC90 [15]: 3.3 µM; pIC50 [10]: 5.70; IC90 [16]: 3.6 µM; IC90 [17]: 4.1 µM
CC(C)Nc1nc2cc(Cl)c(Cl)cc2n1C1O[C@@H](CO)[C@H](O)[C@@H]1O (stereo partly drawn)	0.6	–	4.19	–	7.00	–	< 4.00	< 4.00	–	IC90 [8]: 0.7 µM; pIC50 [18]: < 4.00; pIC50 [19]: 6.35; IC90 [11]: 0.59 µM; pIC50 [20]: 6.48
O[C@@H]1COC(n2c(Cl)nc3cc(Cl)c(Cl)cc32)[C@@H]1O (stereo partly drawn)	0.12	6.62	4.22	–	7.00	7.00	4.49	< 4.00	–	–
O[C@@H]1C(n2c(NC3CC3)nc3cc(Cl)c(Cl)cc32)OC[C@@H]1O (stereo partly drawn)	–	–	–	4.37	5.70	5.64	–	–	–	–
O[C@@H]1COC(n2c(Cc3ccccc3S)nc3cc(Cl)c(Cl)cc32)[C@@H]1O (stereo partly drawn)	–	4.49	–	–	< 5.00	< 5.00	4.49	4.19	4.22	–
O[C@@H]1COC(n2c(Br)nc3cc(Cl)c(Cl)cc32)[C@@H]1O (stereo partly drawn)	0.06	6.62	–	4.33	6.64	7.30	4.49	4.30	4.30	pIC50 [9]: 7.40; pIC50 [21]: 7.52; pIC50 [22]: 6.64; pIC50 [23]: 4.92; pIC50 [24]: 7.52
OC[C@H]1O[C@@H](n2c(Br)nc3cc(Cl)c(Cl)cc32)[C@H](O)[C@@H]1O	0.2	6.15	–	–	6.28	6.52	3.93	3.89	< 4.00	pIC50 [25]: 6.52; pIC50 [22]: 5.77; pIC50 [23]: 4.51; IC90 [26]: 8 µM; pIC50 [27]: 6.39; pIC50 [24]: 6.47
CC(=O)OC1[C@@H](OC(C)=O)CO[C@H]1n1c(Cl)nc2cc(Cl)c(Cl)cc21 (stereo partly drawn)	0.1	6.60	4.35	–	6.48	7.00	4.39	< 4.00	–	–
CC(C)Nc1nc2c(Cl)c(Cl)c(Cl)cc2n1C1OC[C@H](O)[C@@H]1O (stereo partly drawn)	–	–	–	–	6.82	6.10	–	–	–	–
CC(C)Nc1nc2c(Br)c(Cl)c(Cl)cc2n1C1OC[C@@H](O)[C@H]1O (stereo partly drawn)	–	–	–	4.89	6.80	6.00	–	–	–	–
